# Assay results published in ChEMBL document CHEMBL4406921, “Discovery of Axelopran (TD-1211): A Peripherally Restricted μ-Opioid Receptor Antagonist” (ACS Med Chem Lett, 2019).
# Assays:
# [1] = molecular target: Delta-type opioid receptor (Homo sapiens, UniProt P41143); assay: Displacement of [3H]-DPN from recombinant human delta opioid receptor expressed in CHO-K1 cell membranes by radioligand binding assay
# Procedure, shortened: (§1)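 Membranes from CHO-K1 cells stably transfected with human recombinant μ or δ receptor, or guinea pig κ receptor; competition with [3H]-DPN radioligand; affinity reported as pKi.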
# [2] = Permeability coefficient, Kp in human Caco2 cells; type: ADME, cell-based; details: Caco-2, read-out: Kp
# Mu-type opioid receptor [3] = molecular target: T1, Mu-type opioid receptor (Homo sapiens, UniProt P35372); assay: Antagonist activity at human recombinant mu opioid receptor expressed in CHO-K1 cell membranes assessed as intrinsic activity at 10 pM to 20 uM incubated for 30 mins in presence of Eu-GTP by DELFIA GTP binding assay relative to DAMGO
# [4] = Half life in rat liver microsomes at 15 uM; type: ADME, Microsome
# Mu-type opioid receptor [5] = molecular target: T1, Mu-type opioid receptor; assay: Displacement of [3H]-DPN from recombinant human mu opioid receptor expressed in CHO-K1 cell membranes by radioligand binding assay; procedure, shortened: as §1
# [6] = molecular target: Kappa-type opioid receptor (Cavia porcellus, UniProt P41144); assay: Displacement of [3H]-DPN from guinea pig kappa opioid receptor expressed in CHO-K1 cell membranes by radioligand binding assay; procedure, shortened: as §1
# [7] = AUC(0 to t) in Sprague-Dawley rat at 10 mg/kg, po administered via gavage; type: ADME, organism-based; details: in vivo
# [8] = Oral bioavailability in Sprague-Dawley rat at 10 mg/kg administered via gavage; type: ADME, organism-based; details: in vivo
# [9] = Oral bioavailability in human; type: ADME, organism-based; details: in vivo
# Mus musculus [10] = organism: Mus musculus; assay: Peripheral selectivity index, ratio of ID50 for inhibition of morphine-induced delays in gastric emptying in ICR mouse to ID50 for inhibition of morphine-induced delays in intestinal transit in ICR mouse; type: functional
# Mus musculus [11] = assay: Inhibition of morphine-induced delays in gastric emptying in po dosed ICR mouse administered via gavage pretreated with compound and 30 mins later injected with morphine followed 5 mins later by ingestion of test meal and measured after 60 mins; type: functional; details: read-out: ID50 (the source's name)
# Procedure, shortened: (§2)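 Mice dosed orally; reversal of morphine-induced delay in intestinal transit, delay in gastric emptying, or hot plate antinociception measured; dose-dependent responses fitted to give ID50 in mg/kg.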
# Mus musculus [12] = organism: Mus musculus; assay: Peripheral selectivity index, ratio of ID50 for inhibition of morphine-induced antinociceptive activity in ICR mouse to ID50 for inhibition of morphine-induced delays in intestinal transit in ICR mouse; type: functional
# Procedure, shortened: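 Mice were dosed orally with antagonist at several doses and challenged with morphine. ID50 values were taken from dose-dependent reversal of morphine-induced hot plate antinociception (CNS) and of morphine-induced delay in intestinal transit (peripheral). The index is the hot plate ID50 divided by the intestinal transit ID50.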
# [13] = Half life in rat liver microsomes at 3 uM; type: ADME, Microsome
# Mus musculus [14] = assay: Inhibition of morphine-induced delays in intestinal transit in po dosed ICR mouse administered via gavage pretreated with compound and 30 mins later injected with morphine followed 5 mins later by ingestion of test meal and measured after 60 mins; type: functional; details: read-out: ID50 (the source's name); procedure, shortened: as §2
# [15] = Half life in human liver microsomes at 3 uM; type: ADME, Microsome
# Mus musculus [16] = assay: Inhibition of morphine-induced antinociceptive activity in po dosed ICR mouse administered via gavage pretreated with compound and 30 mins later injected with morphine and measured after 30 mins by hot plate test; type: functional; details: read-out: ID50 (the source's name); procedure, shortened: as §2
# [17] = Cmax in Sprague-Dawley rat at 10 mg/kg, po administered via gavage; type: ADME, organism-based; set-up: dose 10 mg/kg, route oral; details: in vivo
# [18] = Half life in dog liver microsomes at 3 uM; type: ADME, Canis lupus familiaris, Microsome
# Chain of Delta-type opioid receptor (P41143 whole entry): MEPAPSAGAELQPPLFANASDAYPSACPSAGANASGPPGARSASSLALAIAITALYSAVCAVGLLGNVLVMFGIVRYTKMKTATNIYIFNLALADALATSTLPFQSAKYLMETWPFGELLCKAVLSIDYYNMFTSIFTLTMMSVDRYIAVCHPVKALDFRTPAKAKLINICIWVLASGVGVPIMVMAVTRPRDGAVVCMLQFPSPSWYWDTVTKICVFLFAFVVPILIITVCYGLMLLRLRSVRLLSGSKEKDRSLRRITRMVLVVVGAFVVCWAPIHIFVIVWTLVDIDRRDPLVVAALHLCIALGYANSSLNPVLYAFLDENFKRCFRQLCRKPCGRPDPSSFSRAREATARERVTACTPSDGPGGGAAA
# Chain of Kappa-type opioid receptor (P41144 whole entry): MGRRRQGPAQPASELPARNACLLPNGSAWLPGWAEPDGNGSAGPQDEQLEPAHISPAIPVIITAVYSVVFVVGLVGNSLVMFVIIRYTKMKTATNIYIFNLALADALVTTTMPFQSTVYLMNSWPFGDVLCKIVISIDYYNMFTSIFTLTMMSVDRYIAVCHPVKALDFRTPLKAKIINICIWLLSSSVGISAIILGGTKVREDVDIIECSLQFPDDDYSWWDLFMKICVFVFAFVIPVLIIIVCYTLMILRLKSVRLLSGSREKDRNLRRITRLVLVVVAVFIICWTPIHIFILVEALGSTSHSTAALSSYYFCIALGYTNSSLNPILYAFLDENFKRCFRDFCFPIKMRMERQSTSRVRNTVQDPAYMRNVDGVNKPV
# T1 sequence (P35372 whole entry): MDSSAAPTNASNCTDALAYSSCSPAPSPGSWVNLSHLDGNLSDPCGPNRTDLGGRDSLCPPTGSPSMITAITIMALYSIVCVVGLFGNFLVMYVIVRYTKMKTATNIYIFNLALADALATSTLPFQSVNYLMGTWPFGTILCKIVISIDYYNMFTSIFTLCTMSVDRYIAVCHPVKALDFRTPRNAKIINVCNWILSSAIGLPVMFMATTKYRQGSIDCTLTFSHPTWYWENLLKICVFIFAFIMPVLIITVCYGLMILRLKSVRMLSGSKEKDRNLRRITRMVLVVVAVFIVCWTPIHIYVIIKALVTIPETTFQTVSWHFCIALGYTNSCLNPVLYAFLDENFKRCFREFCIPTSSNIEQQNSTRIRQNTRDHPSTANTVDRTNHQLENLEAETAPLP
Structure (SMILES),Ki [1] [nM],Papp [2] [×10⁻⁶ cm/s],Intrinsic activity (Mu-type opioid receptor [3]) [%],half-life at 15 µM [4] [min],Ki (Mu-type opioid receptor [5]) [nM],Ki [6] [nM],AUC(0-t) [7] [ng·h/mL],bioavailability [8] [%],bioavailability [9] [%],Selectivity Index (Mus musculus [10]),ED50 (Mus musculus [11]) [mg/kg],Selectivity Index (Mus musculus [12]),half-life at 3 µM [13] [min],ED50 (Mus musculus [14]) [mg/kg],half-life at 3 µM [15] [min],ED50 (Mus musculus [16]) [mg/kg],Cmax [17] [ng/mL],half-life at 3 µM [18] [min]
NC(=O)c1cccc([C@H]2C[C@H]3CC[C@@H](C2)N3CCN(CCCc2ccccc2)C(=O)CO)c1,31.6,26,-13,32,0.794,0.501,–,–,–,–,–,–,–,–,–,–,–,–
NC(=O)c1cccc([C@H]2C[C@H]3CC[C@@H](C2)N3CCN(CC2CCCCC2)C(=O)C(F)(F)F)c1,10,–,9,3,0.794,1,–,–,–,–,–,–,–,–,–,–,–,–
C[C@H]1CN(C[C@H](Cc2ccccc2)C(=O)NCC(=O)O)CC[C@H]1c1cccc(O)c1,5.01,3,-7,–,0.316,5.01,2,0.1,6,>33,0.6,>8,> 90,2.5,> 90,> 20,10,> 90
